KCNK3 block: human KCNK3 channel inhibitors, primary screen, CHO cells, FluxOR thallium flux, B-score; B-score at 10 µM; Potassium channel subfamily K member 3 (Homo sapiens), O14649; AID 602410, 2012; FluxOR fluorescence; active compounds read low; 340,000 compounds, 0.84% hits;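 active = B-score under library mean minus 4 SD, starting fluorescence ratio at most library mean plus 5 SD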;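 also: more negative B-score means stronger inhibition of thallium flux through KCNK3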
Target sequence (O14649 whole entry, looked up): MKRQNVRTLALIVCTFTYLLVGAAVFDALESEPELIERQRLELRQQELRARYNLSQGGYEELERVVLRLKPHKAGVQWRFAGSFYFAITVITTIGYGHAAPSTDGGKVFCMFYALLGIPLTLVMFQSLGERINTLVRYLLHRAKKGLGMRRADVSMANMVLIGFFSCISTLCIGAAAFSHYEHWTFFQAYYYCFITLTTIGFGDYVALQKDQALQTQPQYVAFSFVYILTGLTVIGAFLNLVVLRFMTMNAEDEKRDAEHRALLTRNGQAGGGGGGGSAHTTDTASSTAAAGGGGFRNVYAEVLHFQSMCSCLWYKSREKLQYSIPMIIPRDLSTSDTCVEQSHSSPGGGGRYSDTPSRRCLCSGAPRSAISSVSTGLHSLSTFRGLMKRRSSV
Kir21 block: inhibitors of mouse Kir2.1 inward-rectifier potassium channel; 310,000 compounds, 0.85% hits; Inward rectifier potassium channel 2 (Mus musculus), P35561; HEK293-Kir2.1, FluxOR thallium flux fluorescence; active compounds read low; B-score at 10 µM; AID 1672, 2009;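 active = fluorescence ratio B-score at or below minus 3 SD of library scores, with starting-brightness B-score within 2 SD, cut at about -4.2 in these data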;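 also: channel flux triggered by added potassium and thallium sulfate stimulus; B-score of peak minus minimum fluorescence over baseline after thallium stimulus; more negative B-score means stronger Kir2.1 block with less thallium influx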
KCNK9 block: KCNK9 potassium channel inhibitors, primary screen, HEK293 cells, thallium flux; AID 488922, 2010; 310,000 compounds, 1.2% hits; B-score at 10 µM; FluxOR thallium flux fluorescence; active compounds read low;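 active = ratio B-score over 3 SD below the library mean, with starting fluorescence within 5 SD of its mean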;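 also: negative B-score means less thallium flux so channel inhibition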
hERG rescue: hERG rescue from dofetilide block, primary screen, cell-based, CHO-hERG, FluxOR thallium flux, dofetilide IC70. dofetilide IC70 present. activation (rescue from dofetilide block), less the hit threshold, % at 10 µM. 310,000 compounds, 0.51% hits;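 active = activation above the mean of controls blocked by dofetilide plus 5 SD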;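 also: thallium influx through hERG after potassium depolarization seen as dye fluorescence rise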
KCNQ1 act: potentiators or activators of KCNQ1 channel, primary screen, cell-based, thallium flux, high-throughput; Potassium voltage-gated channel subfamily KQT member 1 (Homo sapiens), P51787; CHO-K1 KCNQ1, thallium flux FluxOR fluorescence; active compounds read high; B-score at 10 µM; 310,000 compounds, 0.35% hits;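 active = fluorescence ratio B-score, a plate-corrected score, at least three library SD, with initial intensity B-score within 5 SD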
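Material: CHO-K1 cells stably expressing KCNQ1. Medium: assay buffer for compound exposure, DMSO matched across wells. Reagent: K+/Tl+ depolarizing stimulus. Compound dosing: single-concentration screen. Times: 37 °C overnight plating, 90-min dark dye load, 20-min compound pretreatment. Technique: FluxOR Tl+ flux fluorescence.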
KCNQ1 block: inhibitors of human KCNQ1 channel, primary screen, cell-based, thallium flux, high-throughput | Potassium voltage-gated channel subfamily KQT member 1 (Homo sapiens), P51787 | CHO-K1 KCNQ1, FluxOR thallium flux fluorescence; active compounds read high | B-score at 10 µM | 310,000 compounds, 1.3% hits;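 active = compounds whose thallium flux B-score, printed positive for inhibition, exceeds three library SD while starting fluorescence stays within three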;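 also: channel opened by potassium depolarization with thallium stimulus after 20 min compound exposure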
KCNQ1 inh valid: KCNQ1 potassium channel inhibitors, confirmation, cell-based, Tl flux, duplicate; shares compounds with KCNQ1 block; KCNQ1 cell line, FluxOR thallium flux fluorescence; inhibition, % at 10 µM; 1,600 compounds, 93% hits; AID 588353, 2011;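 active = primary screen active, with duplicate mean exceeding buffer control mean plus 3 SD of buffer wells, cut at about 28% in these data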
CHO Tl flux: thallium flux effects in parental CHO cells, counter-screen for KCNQ1 inhibitor project, cell-based, Tl flux; shares compounds with KCNQ1 block; parental CHO-K1, FluxOR thallium flux fluorescence ratio; active compounds read low; zero means no signal rise above baseline; fluorescence ratio (Tl flux) at 10 µM; 1,600 compounds, 21% hits; AID 588366, 2011;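 active = mean of duplicate thallium-flux fluorescence ratios in parental host cells more than 5 SD below the buffer control mean, cut at about 0.38 in these data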;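 also: ratio is peak minus minimum fluorescence divided by baseline fluorescence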
KCNQ1 ephys val: KCNQ1 channel inhibitors, confirmation, orthogonal assay, cell-based, automated electrophysiology; 490 compounds, 20% hits; KCNQ1-CHO cells, automated patch clamp current; calls only at 10 µM; shares compounds with KCNQ1 block; AID 624120, 2012;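 active = KCNQ1 current drop exceeding 3 SD of negative control wells, seen in both duplicate runs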;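 also: steady state current during a 2 s step from -80 to +40 mV; negative values mean current inhibition and positive values mean potentiation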
KCNQ2 spec: KCNQ2 channel inhibition, selectivity assay for KCNQ1 inhibitor project, cell-based | KCNQ2 cells, FluxOR thallium flux fluorescence | shares compounds with KCNQ1 block | AID 651746, 2012 | inhibition, % at 10 µM | 1,600 compounds, 71% hits;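 active = mean percent inhibition of the KCNQ2 thallium signal more than 5 SD above the buffer-only control wells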;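 also: KCNQ2 expressed in CHO cells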
KCNQ1 KCNE1 spec: KCNQ1/KCNE1 channel inhibition, selectivity assay for KCNQ1 inhibitor project, CHO-K1 cells, thallium flux, FluxOR | inhibition, % at 10 µM | shares compounds with KCNQ1 block | FluxOR thallium flux fluorescence | 1,600 compounds, 77% hits;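 active = mean percent inhibition of duplicate wells above the buffer-only control mean plus 3 SD of those controls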
Hits are given with their value; n = inactive; x = no result shown; + = active, no number. Shown are actives, neighbours in structure and some others; about 3.7% of the full set was active somewhere.

SMILES	KCNK3 block	Kir21 block	KCNK9 block	hERG rescue	KCNQ1 act	KCNQ1 block	KCNQ1 inh valid	CHO Tl flux	KCNQ2 spec	KCNQ1 KCNE1 spec	others
O=C(COc1ccc(Cl)cc1Br)Nc1ccccc1N1CCCC1	n	n	n	n	n	n	x	x	x	x
OCCC1CN(Cc2cccnc2)CCN1CCc1ccccc1 (configuration not stated)	n	n	n	n	n	7	n	n	n	n
CCOc1ccc2nc(NC3=NC(C)(C)C=C(C)N3)nc(C)c2c1	n	n	n	n	n	10	88	n	n	92%
CC(=O)c1ccc(N(CC(=O)NCCc2ccccc2)C(=O)c2csnn2)cc1	n	n	n	n	n	n	x	x	x	x
O=C(Nc1ccc(Cl)c(Cl)c1)Nc1ccccc1O	n	n	n	n	n	7	72	n	n	66%
Cc1nnc2ccc(Oc3ccc(-c4ccccc4)cc3)nn12	n	n	n	n	n	9	67	n	n	n
CC(C)(C)OC(=O)C[C@@H]1C/C=C\C[C@@H](CC(=O)N(CCO)Cc2ccccc2)C(=O)N[C@@H](c2ccccc2)COC1=O	n	x	x	x	x	x	x	x	x	x
CC(C)(C)c1ccc(S(=O)(=O)CC(O)CSc2nc3c(cc2C#N)CCCC3)cc1 (configuration not stated)	n	n	n	n	n	n	x	x	x	x
COc1ccc(S(=O)(=O)C(C#N)c2nc3ccccc3nc2N2CCCC(C)C2)cc1 (configuration not stated)	n	n	n	n	n	9	124	n	106%	126%	KCNQ1 ephys val=n
S=C(NCc1ccc(Cl)cc1)Nc1ccccc1	n	n	n	n	n	n	x	x	x	x
O=C(c1ccco1)N1CCN(Cc2csc(-c3ccccc3Cl)n2)CC1	n	n	n	n	n	n	x	x	x	x
O=C(O)C1CCC(C(=O)O)SS1 (configuration not stated)	n	x	x	x	x	x	x	x	x	x
CCCCOc1ccc(Br)cc1CSC(=N)N	n	-7.5	n	n	n	7	90	n	60%	n	KCNQ1 ephys val=+
Cc1cccc(CSCCNC(=S)Nc2ccccc2)c1	n	n	n	n	n	7	56	n	65%	98%
COc1ccc(Cc2nnc(SCC(=O)Nc3ccccc3C#N)o2)cc1	n	n	n	n	n	n	x	x	x	x
O=C(COc1ccccc1)NC(NC(=S)Nc1ccccc1O)C(Cl)(Cl)Cl (configuration not stated)	n	n	n	n	n	9	78	n	92%	53%
Fc1ccc(C2=Nc3cccc4cccc(c34)N2)cc1	n	n	n	n	n	n	x	x	x	x
Cc1ccc(NC(=O)C2CCN(S(=O)(=O)c3ccc4c(c3)NC(=O)C(C)S4)CC2)cc1C (configuration not stated)	n	n	n	n	n	8	138	n	117%	128%	KCNQ1 ephys val=n
Cn1nc(C(C)(C)C)cc1C(=O)NCc1cc(F)cc2c1OCOC2	n	n	n	n	n	7	94	n	82%	34%	KCNQ1 ephys val=+
Cc1cc(C(=O)OCC(=O)NCCCN2CCCC2=O)c2ccccc2n1	n	n	n	n	n	11	n	n	n	73%
Fc1ccccc1N1CCN(c2nc3ccccc3n3nnnc23)CC1	n	n	n	n	n	7	76	n	71%	84%
CCOC(=O)C(CCCCOc1cccc(CC)c1)C(=O)OCC	n	n	n	n	n	n	x	x	x	x
Cc1ccccc1NC(=S)N(Cc1ccco1)C(C)c1cccs1 (configuration not stated)	n	n	n	n	n	n	x	x	x	x
Cc1csc2ncnc(N3CCN(C(=S)Nc4ccc(C(F)(F)F)cc4)CC3)c12	n	n	n	n	n	10	112	n	74%	94%	KCNQ1 ephys val=n
Cc1ccc(-n2ncc3c2CC(C)(C)CC3NC(=O)c2ccncc2)cc1 (configuration not stated)	n	n	n	n	n	n	x	x	x	x
SMILES	KCNK3 block	Kir21 block	KCNK9 block	hERG rescue	KCNQ1 act	KCNQ1 block	KCNQ1 inh valid	CHO Tl flux	KCNQ2 spec	KCNQ1 KCNE1 spec	others
CC(C)c1ccc(-c2csc3ncnc(N4CCN(C)CC4)c23)cc1	n	n	n	n	n	n	x	x	x	x
N#C/C(=C(/O)CCl)c1nc(-c2ccccc2)cs1	n	n	n	n	n	n	x	x	x	x
O=S(=O)(Oc1ccc(C(=S)N2CCOCC2)cc1)c1ccc(Cl)cc1	n	n	n	n	n	8	85	n	n	65%
CCCCN(c1nc2ccccc2nc1Cl)S(=O)(=O)c1ccc(C)cc1	n	n	n	n	n	11	107.0	0.356	118.0%	144.5%
COc1ccc(CCNc2nc(C)nc3c2oc2ccccc23)cc1OC	n	n	n	n	n	10	120	n	123%	78%	KCNQ1 ephys val=n
CC(=O)NC12CC3CC(C1)CC(C(=O)Nc1nc4ccc(F)cc4s1)(C3)C2	n	n	n	n	n	7	92	n	65%	85%	KCNQ1 ephys val=+
COc1ccc(-c2cc(C(=O)N3CCN(c4cccc(C)c4C)CC3)c3ccccc3n2)cc1OC	n	n	n	n	n	8	60	n	108%	96%
COc1ccc(CNC(=O)CC2C[C@H](C(=O)N3CCCCC3)[C@@]3(C)c4[nH]c5ccccc5c4CCN3C2=O)cc1OC (some centres not stated)	n	x	x	x	x	x	x	x	x	x
COc1ccc(NC(C)C(=O)Nc2ccc(C(C)(C)C)cc2)cc1Cl (configuration not stated)	n	n	n	n	n	7	146	n	92%	167%	KCNQ1 ephys val=n
